Among the data in ChEMBL document CHEMBL1135620, “Cyclosporins: structure-activity relationships for the inhibition of the human FPR1 formylpeptide receptor” (J Med Chem, 2002) are IC20 values, retold here.

Where only a bound is given, the exact number is not on record here.

As a reminder, the IC20 is the concentration needed for an effect of 20%.

In the test the target is T1, fMet-Leu-Phe receptor (Homo sapiens) (UniProt P21462).
T1 sequence (whole entry): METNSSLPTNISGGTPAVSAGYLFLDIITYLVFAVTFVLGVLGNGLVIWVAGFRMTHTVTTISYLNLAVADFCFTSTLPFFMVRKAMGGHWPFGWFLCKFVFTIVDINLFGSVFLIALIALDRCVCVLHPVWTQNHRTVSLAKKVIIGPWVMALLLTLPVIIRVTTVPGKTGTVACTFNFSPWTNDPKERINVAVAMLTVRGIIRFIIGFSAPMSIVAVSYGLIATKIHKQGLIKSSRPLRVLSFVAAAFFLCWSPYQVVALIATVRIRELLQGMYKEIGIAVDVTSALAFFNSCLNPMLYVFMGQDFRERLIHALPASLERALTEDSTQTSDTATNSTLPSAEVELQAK
The experiment in a line: Inhibitory activity against Human formylpeptide receptor (FPR) of human leukemia HL-60 cells. Type of test: cell-based. The essentials:
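HL-60 cells differentiated 48 h with 0.2 mM dibutyryl cAMP, washed, then treated with 5 μM cytochalasin B (5–10 min, 37 °C). Stimulated 10 min with 30 nM f-MLF. N-acetyl-β-D-glucosaminidase release read at 410 nm on p-nitrophenyl substrate after spontaneous-release subtraction. Duplicate wells; IC20/IC50 as mean ± SD of independent experiments.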

Consider `CCC[C@@H]1NC(=O)[C@H](CC(C)C)N(C)C(=O)[C@H](C(C)C)N(C)C(=O)[C@H](CC(C)C)N(C)C(=O)[C@H](CC(C)C)N(C)C(=O)[C@@H](C)NC(=O)[C@H](C)NC(=O)[C@@H](CC(C)C)N(C)C(=O)[C@H](C(C)C)NC(=O)[C@@H](CC(C)C)N(C)C(=O)CN(C)C1=O`, for which it took 7.6 µM to reach the 20% level (IC20).
`C/C=C/C[C@@H](C)[C@@H](O)[C@H]1C(=O)N[C@@H](CC)C(=O)NCC(=O)N(C)[C@H](CC(C)C)C(=O)N[C@H](C(C)C)C(=O)N(C)[C@H](CC(C)C)C(=O)N[C@@H](C)C(=O)N[C@H](CO)C(=O)N(C)[C@@H](CC(C)C)C(=O)N(C)[C@@H](CC(C)C)C(=O)N(C)[C@@H](C(C)C)C(=O)N1C` displayed a 20% effect concentration (IC20) of 1.9 µM.
To `C/C=C/C[C@@H](C)[C@@H](O)[C@H]1C(=O)N[C@@H]([C@@H](C)O)C(=O)N(C)CC(=O)N(C)[C@H](CC(C)C)C(=O)N[C@@H]([C@@H](C)CC)C(=O)N(C)[C@H](CC(C)C)C(=O)N[C@@H](C)C(=O)N[C@H](C)C(=O)N(C)[C@@H](CC(C)C)C(=O)N(C)[C@@H](CC(C)C)C(=O)N(C)[C@@H](C(C)C)C(=O)N1C` belongs 0.09 µM.
For `C/C=C/C[C@@H](C)[C@@H](O)[C@H]1C(=O)N[C@@H]([C@@H](C)O)C(=O)N(C)CC(=O)N(C)[C@H](CC(C)C)C(=O)N[C@@H](CC(C)C)C(=O)N(C)[C@H](CC(C)C)C(=O)N[C@@H](C)C(=O)N[C@](O)(C(C)C)C(=O)N(C)[C@@H](CC(C)C)C(=O)N[C@@H](CC(C)C)C(=O)N(C)[C@@H](C(C)C)C(=O)N1C`, the 20% effect level (IC20) was put at 0.2 µM.
`C/C=C/C[C@@H](C)[C@@H](O)[C@H]1C(=O)N[C@@H](CC)C(=O)N(C)CC(=O)N(C)[C@H](CC(C)C)C(=O)N[C@H](C(C)C)C(=O)N(C)[C@H](CC(C)C)C(=O)N[C@@H](C)C(=O)N[C@H](C)C(=O)N(C)[C@@H](CC(C)C)C(=O)N[C@@H](CC(C)C)C(=O)N(C)[C@@H](C(C)C)C(=O)N1C` registered an IC20 of 0.65 µM.
In the case of `C/C=C/C[C@@H](C)[C@@H](O)[C@H]1C(=O)N[C@@H](CC)C(=O)N(C)CC(=O)N[C@@H](CC(C)C)C(=O)N[C@H](C(C)C)C(=O)N(C)[C@H](CC(C)C)C(=O)N[C@@H](C)C(=O)N[C@H](C)C(=O)N(C)[C@@H](CC(C)C)C(=O)N(C)[C@@H](CC(C)C)C(=O)N(C)[C@@H](C(C)C)C(=O)N1C`, the IC20 is more than 10 µM.
Consider `C/C=C/C[C@@H](C)[C@@H](O)[C@H]1C(=O)N[C@@H](CC)C(=O)N(C)CC(=O)N(C)[C@H](CC(C)C)C(=O)N[C@H](C(C)C)C(=O)N(C)[C@H](CC(C)C)C(=O)N[C@@H](C)C(=O)N[C@H](C)C(=O)N[C@@H](CC(C)C)C(=O)N(C)[C@@H](CC(C)C)C(=O)N(C)[C@@H](C(C)C)C(=O)N1C`, for which it took 0.53 µM to reach the 20% level (IC20).
`C/C=C/C[C@@H](C)[C@@H](O)[C@H]1C(=O)N[C@@H](CC)C(=O)N(C)CC(=O)N(C)[C@H](CC(C)C)C(=O)N[C@H](C(C)C)C(=O)N(C)[C@H](CC(C)C)C(=O)N[C@@H](C)C(=O)N[C@H](C)C(=O)N(C)[C@@H](CC(C)C)C(=O)N(C)[C@@H](CC(C)C)C(=O)N[C@@H](C(C)C)C(=O)N1C` had a concentration for an effect of 20% (IC20) of 3.8 µM.
Turning to `C/C=C/C[C@@H](C)[C@@H](O)[C@H]1C(=O)N[C@@H](C(C)C)C(=O)N(C)CC(=O)N(C)[C@H](CC(C)C)C(=O)N[C@H](C(C)C)C(=O)N(C)[C@H](CC(C)C)C(=O)N[C@@H](C)C(=O)N[C@H](C)C(=O)N(C)[C@@H](CC(C)C)C(=O)N[C@@H](CC(C)C)C(=O)N(C)[C@@H](C(C)C)C(=O)N1C`, the IC20 stood at 1.4 µM.
The compound `CC/C=C/C[C@@H](C)[C@@H](O)[C@H]1C(=O)N[C@@H](C(C)C)C(=O)N(C)CC(=O)N(C)[C@H](CC(C)C)C(=O)N[C@H](C(C)C)C(=O)N(C)[C@H](CC(C)C)C(=O)N[C@@H](C)C(=O)N[C@H](C)C(=O)N(C)[C@@H](CC(C)C)C(=O)N(C)[C@@H](CC(C)C)C(=O)N(C)[C@@H](C(C)C)C(=O)N1C` registered an IC20 of 3.9 µM. Against the preceding compound, the IC20 is about 2.8-fold higher.
For `C/C=C/C[C@@H](C)[C@@H](O)[C@H]1C(=O)N[C@@H](CCC)C(=O)N(C)CC(=O)N(C)[C@H](CC(C)C)C(=O)N[C@@H](CCC)C(=O)N(C)[C@H](CC(C)C)C(=O)NC(C)C(=O)N[C@H](C)C(=O)N(C)[C@@H](CC(C)C)C(=O)N(C)[C@@H](CC(C)C)C(=O)N(C)[C@@H](C(C)C)C(=O)N1C` (some centres undefined) the value was 0.2 µM.
Regarding `C/C=C/C[C@@H](C)[C@@H](O)[C@H]1C(=O)N[C@@H](CC)C(=O)N(C)CC(=O)N(C)[C@H](CC(C)C)C(=O)N[C@H](C(C)C)C(=O)N(C)[C@H](CC(C)C)C(=O)N[C@@H](C)C(=O)N[C@H](C)C(=O)N(C)[C@@H](CC(C)C)C(=O)N(C)[C@@H](CC(C)C)C(=O)N(C)[C@@H](C)C(=O)N1C`, the concentration for an effect of 20% (IC20) is 0.31 µM.
The compound `CC[C@@H]1NC(=O)[C@H]([C@H](O)[C@H](C)C/C=C/CO)N(C)C(=O)[C@H](C(C)C)N(C)C(=O)[C@H](CC(C)C)N(C)C(=O)[C@H](CC(C)C)N(C)C(=O)[C@@H](C)NC(=O)[C@H](C)NC(=O)[C@@H](CC(C)C)N(C)C(=O)[C@@H](C(C)C)NC(=O)[C@@H](CC(C)C)N(C)C(=O)CN(C)C1=O` returned a 20% effect concentration (IC20) of more than 10 µM.
To `C/C=C/C[C@@H](C)[C@@H](O)[C@H]1C(=O)N[C@@H]([C@@H](C)O)C(=O)N(C)CC(=O)N(C)[C@H](CC(C)C)C(=O)N[C@@H](CC(C)C)C(=O)N(C)[C@H](CC(C)C)C(=O)N[C@@H](C)C(=O)N[C@H](C)C(=O)N(C)[C@@H](CC(C)C)C(=O)N[C@@H](C)C(=O)N(C)[C@@H](C(C)C)C(=O)N1C` belongs 0.8 µM; to `C/C=C/C[C@@H](C)[C@@H](O)[C@H]1C(=O)N[C@@H]([C@@H](C)O)C(=O)N(C)CC(=O)N(C)[C@H](CC(C)C)C(=O)N[C@H](C(C)C)C(=O)N(C)[C@H](CC(C)C)C(=O)N[C@@H](C)C(=O)N[C@H](C)C(=O)N(C)[C@@H](CC(C)C)C(=O)N[C@@H](CC(C)C)C(=O)N(C)[C@@H](C(C)C)C(=O)N1C`, 2.05 µM.
`C/C=C/C[C@@H](C)[C@@H](O)[C@H]1C(=O)N[C@@H](CC)C(=O)N(C)CC(=O)N(C)[C@H](CC(C)C)C(=O)N[C@H](C(C)C)C(=O)N(C)[C@H](CC(C)C)C(=O)N[C@@H](C)C(=O)N[C@H](C)C(=O)N(C)[C@@H](CC(C)C)C(=O)N(C)[C@@H](CC(C)C)C(=O)N(C)[C@@H]([C@@H](C)CC)C(=O)N1C` returned an IC20 of 2.9 µM. The IC20 values of the last two compounds are within 1.5-fold of each other.
As for `CC[C@@H]1NC(=O)[C@H](C2CCCCC2C)N(C)C(=O)[C@H](C(C)C)N(C)C(=O)[C@H](CC(C)C)N(C)C(=O)[C@H](CC(C)C)N(C)C(=O)[C@@H](C)NC(=O)[C@@H](C)NC(=O)[C@@H](CC(C)C)N(C)C(=O)[C@@H](C(C)C)NC(=O)[C@@H](CC(C)C)N(C)C(=O)CN(C)C1=O` (some centres undefined), the IC20 is more than 10 µM.
To `CC/C=C/C[C@@H](C)[C@@H](O)[C@H]1C(=O)N[C@@H](CC)C(=O)N(C)CC(=O)N(C)[C@@H]([C@@H](C)CC)C(=O)N[C@H](C(C)C)C(=O)N(C)[C@H](CC(C)C)C(=O)N[C@@H](C)C(=O)N[C@H](C)C(=O)N(C)[C@@H](CC(C)C)C(=O)N(C)[C@@H](CC(C)C)C(=O)N(C)[C@@H](C(C)C)C(=O)N1C` belongs 1 µM.
Consider `C/C=C/C[C@@H](C)[C@@H](O)[C@H]1C(=O)N[C@@H]([C@@H](C)O)C(=O)N(C)CC(=O)N(C)[C@H](CC(C)C)C(=O)N[C@H](C(C)C)C(=O)N(C)[C@H](CC(C)C)C(=O)N[C@@H](C)C(=O)N[C@H](C)C(=O)N(C)[C@@H](CC(C)C)C(=O)N(C)[C@@H](CC(C)C)C(=O)N[C@@H](C(C)C)C(=O)N1C`, for which it took 6.4 µM to reach the 20% level (IC20). Against the preceding compound, the IC20 is about 6.4-fold higher.
